# Compound activity as filed in PubChem.
# Only some compounds are listed: those with a hit (about 2.4% of all), similar ones and a draw of the others.
# S1P4 antag = human S1P4 receptor antagonism; O95977; S1P4-expressing cells, antagonist mode, reporter read-out; inhibition, % at 4.98 µM; 0.26% of 220,000 active; in the data active means inhibition above about 29%;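 further: 0% = wells stimulated with agonist and 100% = vehicle wells without agonist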
# NPY-Y1 antag = antagonists of human neuropeptide Y receptor Y1; P25929; HEK293-CNG Y1 cells, membrane potential fluorescence; NPY at EC95, then isoproterenol; inhibition, % at 3.6 µM; 1% of 200,000 active; AID 1040;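 active means inhibition above the campaign mean inhibition of all tested compounds plus 3 SD, cut at about 20% in these data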;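 further: 0% = DMSO wells given NPY plus isoproterenol and 100% = isoproterenol alone without NPY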
#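 Material: HEK293 cells with Y1 receptor plus CNG channel; times: compound incubation 1 h at room temperature, readout 45 min post-stimulation; signal: fluorescence, membrane potential probe; read-out basis: fluorescence ratio normalized to % inhibition between controls; benchmarks: full-block control isoproterenol-only wells, zero-block control NPY plus isoproterenol wells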
# NPY1 pot ag = potentiators or agonists of human neuropeptide Y receptor Y1; P25929; NPY-Y1 expressing cells, potentiator/agonist activation; activation, % at 3.6 µM; 0.37% of 220,000 active; in the data active means activation above about 33%, passing the limit was not always enough;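 further: cells stimulated with NPY at EC10 then isoproterenol at EC100; 0% = low agonist plus stimulus and 100% = saturating agonist plus stimulus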
# S1P4 agonist = agonists of human S1P4 receptor; activation, % at 4.98 µM; S1P4-expressing cell line, agonist reporter assay; 0.35% of 220,000 active; AID 1509; O95977; in the data active means activation above about 11%;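 further: 0% = DMSO vehicle and 100% = reference agonist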
# NPY-Y2 PAM-ag = potentiates or activates human NPY-Y2 receptor | P49146 | activation, % at 3.6 µM | 0.45% of 220,000 active | cells expressing NPY-Y2, potentiator/agonist read-out; in the data active means activation above about 27%;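 further: cells stimulated with NPY near EC25 plus isoproterenol at EC100; 0% = vehicle plus submaximal agonist and 100% = vehicle plus saturating agonist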
# NPY-Y2 antag = NPY-Y2 (human) receptor antagonism; NPY-Y2 expressing cells, antagonist mode; inhibition, % at 2.7 µM; 0.99% of 140,000 active; in the data active means inhibition above about 17%;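 further: 0% = vehicle with agonist challenge and 100% = reference antagonist with challenge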
# S1P4 antag cf = confirmation of human S1P4 receptor antagonists. shares compounds with S1P4 antag. S1P4-expressing cell line, antagonist mode, reporter read-out. inhibition, % at 4.98 µM. 71% of 520 active; in the data active means inhibition above about 30%
# S1P1 antag = blocks human S1P1, counter-screen for S1P4 antagonists; 37% of 520 active; cell-based S1P1 antagonist counterscreen, inhibition; shares compounds with S1P4 antag; inhibition, % at 4.98 µM; AID 1564; in the data active means inhibition above about 40%;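 further: receptor stimulated with S1P near its EC80; 0% = agonist stimulated wells and 100% = vehicle only wells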
# Target sequence (P21453 whole entry, looked up): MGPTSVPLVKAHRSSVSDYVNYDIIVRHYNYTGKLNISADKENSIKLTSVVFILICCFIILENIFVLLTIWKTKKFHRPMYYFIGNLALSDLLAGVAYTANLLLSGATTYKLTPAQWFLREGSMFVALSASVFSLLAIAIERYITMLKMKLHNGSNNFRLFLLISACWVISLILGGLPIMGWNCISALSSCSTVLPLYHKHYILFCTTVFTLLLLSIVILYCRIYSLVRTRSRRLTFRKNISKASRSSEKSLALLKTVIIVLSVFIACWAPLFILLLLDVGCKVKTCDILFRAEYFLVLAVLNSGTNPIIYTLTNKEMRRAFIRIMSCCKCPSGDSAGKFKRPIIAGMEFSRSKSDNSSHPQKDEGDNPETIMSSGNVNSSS
# Starred values were filed as active, the others as inactive; . = not tested or not shown.
SMILES,S1P4 antag,NPY-Y1 antag,NPY1 pot ag,S1P4 agonist,NPY-Y2 PAM-ag,NPY-Y2 antag,S1P4 antag cf,S1P1 antag
N=c1n(CCN2CCCCC2)c2ccccc2n1CC(O)c1ccc(Cl)c(Cl)c1 (centres undefined),55*,36*,-37,-3,-23,53*,58*,59*
O=C(N/N=C/c1ccc([N+](=O)[O-])o1)c1cc2ccccc2o1,10,.,10,-3,0,.,.,.
COc1ccc(C)cc1NC(=O)COC(=O)c1c(C)noc1C,-9,3,-5,2,0,1,.,.
COc1ccc(C2C=C(c3ccc(C)cc3)Nc3ncnn32)cc1 (centres undefined),29*,4,-11,-5,-15,6,43*,44*
O=C(CCl)Nc1cc(SCC(O)CO)cc([N+](=O)[O-])c1 (centres undefined),39*,-2,-6,0,0,.,112*,102*
O=C(O)CCn1c(-c2ccccc2)cc2ccccc21,8,3,-10,0,-22,.,.,.
O=C(c1cnn2c(C(F)F)cc(-c3ccccc3)nc12)N1CCN2CCCC2C1 (centres undefined),35*,7,-70,0,-26,6,0,3
N#CCCN1CCCc2cc(N=Nc3ccc(C(F)(F)F)cc3)ccc21,31*,.,73*,-2,54*,.,85*,28
Cc1n[nH]c(C)c1N1C(=O)c2cccc3c(Br)ccc(c23)C1=O,70*,-3,-28,1,-2,-1,79*,93*
O=C(O)c1ccccc1C(=O)NNc1ccc(Cl)cc1Cl,-6,7,-14,1,10,.,.,.
CN(C)N1C(=O)CC(N2CCCCC2)C1=O (centres undefined),6,8,5,1,-5,.,.,.
